The values below come from ChEMBL document CHEMBL5385868, “Bifunctional carbazole derivatives for simultaneous therapy and fluorescence imaging in prion disease murine cell models” (Eur J Med Chem, 2023).

The structures appear in SMILES notation. pEC50: −log10 of the molar value. Activity calls are given as the source filed them. The calls are words filed in the database; no cut-off is given here.

A short description of series [1]: Cytotoxicity against RML infected mouse ScGT1 cells assessed as reduction in cell viability at 1 uM measured after 5 days by MTT assay relative to control. Type of series: toxicity, cell-based. The settings on record: scgt1, 120 h, time 5 day. The procedure, abridged:
(§1)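 MTT viability in RML-infected ScGT1 cells after 5 days exposure to 0.1, 1 or 10 µM compound, vehicle control. MTT 5 mg/mL in PBS for 3 h at 37 °C, 5% CO2; dissolved in DMSO/2-propanol (1:1), 30 min at room temperature, then plate read; triplicate.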
(Tetrazolium dyes change colour on reduction, which living cells bring about.)

The nature of series [2]: Cytotoxicity against RML infected mouse ScGT1 cells assessed as reduction in cell viability at 0.1 uM measured after 5 days by MTT assay relative to control. It counts as toxicity, cell-based. The settings on record: scgt1, 120 h, time 5 day. The procedure, abridged:
as §1

A short description of series [3]: Anti-prion activity against RML infected mouse ScGT1 cell lysate assessed as PrPSc residual level at 10 uM measured after 5 days by Western blot analysis relative to control. It counts as functional. The note with it: time 5 day. The procedure, abridged: (§2)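 RML-infected ScGT1 cells, confluent, split 1:10 and seeded in triplicate; compound (DMSO stock diluted in water) added to medium two days after seeding at 0.1, 1 or 10 µM, vehicle control; 5 days treatment. Lysates (1 mg/mL) digested with 20 µg/mL PK, 1 h, 37 °C, stopped with PMSF, ultracentrifuged; pellets blotted with anti-PrP Fab D18. PrPSc remaining expressed relative to untreated lysates.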

Series [4] can be described thus: Anti-prion activity against RML infected mouse ScGT1 cell lysate assessed as PrPSc residual level at 1 uM measured after 5 days by Western blot analysis relative to control. Type of series: functional. The note with it: time 5 day. The procedure, abridged: as §2
(In general: In western blotting, separated proteins are transferred to a membrane and probed.)

Series [5] is described as follows: Cytotoxicity against RML infected mouse ScGT1 cells assessed as reduction in cell viability at 10 uM measured after 5 days by MTT assay relative to control. It counts as toxicity, cell-based. The note with it: scgt1, 120 h, time 5 day. The procedure, abridged: as §1
The nature of series [6]: Anti-prion activity against RML infected mouse ScGT1 cell lysate assessed as PrPSc residual level at 0.1 uM measured after 5 days by Western blot analysis relative to control. It counts as functional. The settings on record: time 5 day. The method in brief: as §2
In series [7] the test system is GT1. The series is described as follows: Anti-prion activity against mouse GT1 cells assessed as reduction in PrPSc level at 0.1 to 10 uM measured after 5 days by Western blot analysis. Type of series: functional, cell-based. The settings on record: dose 0.1-10 µM, time 5.0 day.
Series [8] can be described thus: (§3) Anti-prion activity against RML infected mouse ScGT1 cells assessed as inhibition of PrPSc formation measured after 5 days by Western blot analysis. The settings on record: dose 0.1-10 µM; time 5 day. Type of series: functional. The procedure, abridged: as §2
Series [9] can be described thus: Anti-prion activity against RML infected mouse ScGT1 cell assessed as PrPSc clearance level measured after 5 days by Western blot analysis. Type of series: functional, cell-based. The settings on record: ScGT1, 120 h. The procedure, abridged: as §2
The nature of series [10]: Anti-prion activity against RML infected mouse ScGT1 cells assessed as reduction in PrPSc level measured after 5 days by Western blot analysis. Type of series: functional, cell-based. The note with it: ScGT1, 120 h. The procedure, abridged: as §2
Series [11] has as its target Major prion protein (Mus musculus) (UniProt P04925). In words: Inhibition of full length recombinant mouse PrP (89 to 231 residues) expressed in Escherichia coli BL21 (DE3) cells to PrPSc conversion assessed as lag time for protein aggregation at 4 uM measured after 72 hrs by spectramax fluorescence microplate reader analysis.
For series [12] the target is unchanged. The series is described as follows: Inhibition of full length recombinant mouse PrP (89 to 231 residues) expressed in Escherichia coli BL21 (DE3) cells to PrPSc conversion assessed as vCJD prion amplification at 10 uM.
Series [13] concerns N2a. In words: Effect on N2a mouse cells assessed appearance of protein aggregates measured after 60 mins by fluorescence based confocal microscopy based analysis. Type of series: functional, cell-based. The method in brief:
(§4)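 N2a cells on coverslips at semi-confluence for 24 h, fixed in 4% paraformaldehyde, permeabilised with 0.2% Triton X-100, denatured with 6 M GdnHCl for 10 min, blocked with 1% BSA, then stained with 0.025% compound for 60 min. Anti-PrP mAb W226 as counterstain, DAPI for nuclei; confocal imaging with FITC/TRITC filters.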

The subject of series [14] is N2a. In words: Effect on N2a mouse cells assessed appearance of protein clusters measured after 60 mins by fluorescence based confocal microscopy based analysis. It counts as functional, cell-based. The procedure, abridged: as §4
Series [15] relates to ScN2a. The series is described as follows: Anti-prion activity against 22L prion infected mouse ScN2a cells assessed as reduction in PrPSc level measured after 5 days by Western blot analysis. Type of series: functional, cell-based. The settings on record: 120 h. The method in brief: (§5)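 22L-infected ScGT1 or ScN2a cells given compound in medium (vehicle ≤0.001% DMSO), triplicate. Lysates digested with 20 µg/mL PK for 1 h at 37 °C, stopped with PMSF, ultracentrifuged; PK-resistant PrP detected by Western blot with anti-PrP Fab D18 and HRP-conjugated secondary, ECL read-out.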

In series [16] the target is Major prion protein (Mus musculus) (UniProt P04925). In words: Inhibition of full length recombinant mouse PrP (89 to 231 residues) expressed in Escherichia coli BL21 (DE3) cells to PrPSc conversion assessed as RML amplification at 10 uM.
The target is the same in series [17]. The series is described as follows: Inhibition of full length recombinant mouse PrP (89 to 231 residues) expressed in Escherichia coli BL21 (DE3) cells to PrPSc conversion assessed as RML amplification at 10 uM in presence of PMCA.
The nature of series [18]: Anti-prion activity against 22L prion infected mouse ScGT1 cells assessed as reduction in PrPSc level measured after 5 days by Western blot analysis. It counts as functional, cell-based. The note with it: ScGT1, 120 h. The procedure, abridged:
as §5

For series [19], the target named is Major prion protein (Mus musculus) (UniProt P04925). In words: Inhibition of full length recombinant mouse PrP (89 to 231 residues) expressed in Escherichia coli BL21 (DE3) cells to PrPSc conversion assessed as lag time for protein aggregation at 40 uM measured after 72 hrs by spectramax fluorescence microplate reader analysis.
Series [20] has the same target. The series is described as follows: Inhibition of full length recombinant mouse PrP (89 to 231 residues) expressed in Escherichia coli BL21 (DE3) cells to PrPSc conversion assessed as lag time for protein aggregation at 20 uM measured after 72 hrs by spectramax fluorescence microplate reader analysis.
Series [21] shares this target. In words: Inhibition of full length recombinant mouse PrP (89 to 231 residues) expressed in Escherichia coli BL21 (DE3) cells to PrPSc conversion assessed as vCJD prion amplification at 10 uM in presence of PMCA. The method in brief:
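vCJD prions serially diluted 10^-5 to 10^-8 into 10% brain homogenate from Tg(MHu2M) mice expressing chimeric human-murine PrP, in conversion buffer with 0.05% digitonin. Substrate supplemented with PBS or 10 µM compound. PMCA: incubation at 37/40 °C with 40 s sonication pulses at 270–280 W.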

The subject of series [22] is ScGT1. Described as §3. Type of series: functional. The note with it: dose 0.1-10 µM, time 5.0 day. The procedure, abridged: as §2

Chain of Major prion protein (Mus musculus) (P04925 whole entry, the tested form may be a part): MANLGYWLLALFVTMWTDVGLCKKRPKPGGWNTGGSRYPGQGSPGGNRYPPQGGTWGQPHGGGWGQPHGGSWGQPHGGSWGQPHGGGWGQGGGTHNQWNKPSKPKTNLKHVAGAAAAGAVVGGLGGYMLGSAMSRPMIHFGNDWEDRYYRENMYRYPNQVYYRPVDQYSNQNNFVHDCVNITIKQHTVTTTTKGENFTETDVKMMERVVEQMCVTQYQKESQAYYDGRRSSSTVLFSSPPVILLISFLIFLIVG

`O=C(CN1CCCCC1)Nc1ccc2[nH]c3ccc(NC(=O)CN4CCCCC4)cc3c2c1`: in [1], the “Cell viability (% of control)” value worked out at 76%. The “Cell viability relative to control” value in series [2] came out at 81%. Moreover, the Activity in series [3] worked out at 44%; in [4] it was 105%; in [5], 69%; in series [6], 109%.

The pEC50 is the EC50 on a negative log10 scale, so that one unit is a factor of ten. As for `O=C(CN1CCCC1)Nc1ccc(Cc2ccc(NC(=O)CN3CCCC3)cc2)cc1`, the “Cell viability (% of control)” value in series [1] is on record as 69%. Besides, in series [7], the result was inactive. Moreover, the “Cell viability relative to control” value in series [2] stood at 85%. For the same compound, the Activity in series [3] stood at 13%; in [8] it was 7.8 µM; in series [4] it was 103%; in series [5] it was 50%; in [6], 127%. Also, the pEC50 in [9] is 5.60.

As to `O=C(CN1CCCC1)Nc1ccc2[nH]c3ccccc3c2c1`, the “Cell viability (% of control)” value in series [1] is listed as 72%. Further, in [2], the “Cell viability relative to control” value is on record as 83%. The Activity is reported as 26% in series [3], 75% in [4], 29% in [5] and 78% in series [6].

In the case of `CCN(CC)CC(=O)Nc1ccc2[nH]c3ccc(NC(=O)CN(CC)CC)cc3c2c1`, the “Cell viability (% of control)” value in series [1] worked out at 99%. Also, the outcome in series [7] was inactive. The “Cell viability relative to control” value in series [2] is 108%. Further, the Activity in series [3] was found to be 31%; in series [4] it was 57%; in series [5] it was 103%; in series [6] it was 84%. For the same compound, the pEC50 was 5.65 in series [10] and 5.10 in series [9].

As for `CN(C)CC(=O)Nc1ccc2[nH]c3ccc(NC(=O)CN(C)C)cc3c2c1`, the TIME was 21.5 h in series [11], 9.5 h in series [19] and 5 h in [20]. Further, the “Cell viability (% of control)” value in series [1] came to 99%. Moreover, the result in series [7] and in series [14] was inactive. The “Cell viability relative to control” value in series [2] turned out to be 111%. For the same compound, the inhibition result in series [12], in [16] and in [21] was “inactive” throughout. The Activity in series [3] is given as 17%; in series [4], 47%; in [5], 95%; in [6], 130%. Besides, the result in series [13] was Active. Also, the pEC50 in series [10] is 5.87; in [15], 5.14; in [18], 4.47; in [9] it was 5.18. Besides, in series [17], the inhibition result is “Active”.

For `CC(C)N(CC(=O)Nc1ccc2[nH]c3ccc(NC(=O)CN(C(C)C)C(C)C)cc3c2c1)C(C)C`, in [1], the “Cell viability (% of control)” value stood at 75%. Also, the “Cell viability relative to control” value in series [2] turned out to be 92%. The Activity came out at 24% in series [3], 39% in series [4], 61% in series [5] and 73% in [6].

Consider `O=C(CN1CCN(c2ccccc2)CC1)Nc1ccc2[nH]c3ccc(NC(=O)CN4CCN(c5ccccc5)CC4)cc3c2c1`, for which the “Cell viability (% of control)” value in series [1] came to 73%. In series [2], the “Cell viability relative to control” value is recorded as 71%. For the same compound, the Activity in [3] turned out to be 134%; in series [4], 136%; in series [5], 63%; in [6], 124%.

Turning to `O=C(Cn1ccnc1)Nc1ccc2[nH]c3ccc(NC(=O)Cn4ccnc4)cc3c2c1`, in series [1], the “Cell viability (% of control)” value worked out at 89%. In [2], the “Cell viability relative to control” value is recorded as 100%. For the same compound, the Activity in series [3] was 74%; in series [4], 98%; in [5], 77%; in [6], 120%.

On to `CN1CCN(CC(=O)Nc2ccc3[nH]c4ccc(NC(=O)CN5CCN(C)CC5)cc4c3c2)CC1`, for which the “Cell viability (% of control)” value in series [1] is listed as 70%. The “Cell viability relative to control” value in series [2] is given as 99%. Further, the Activity in [3] turned out to be 28%; in series [4] it was 46%; in series [5], 47%; in [6], 85%.

Regarding `O=C(CN1CCOCC1)Nc1ccc2[nH]c3ccc(NC(=O)CN4CCOCC4)cc3c2c1`, the “Cell viability (% of control)” value in [1] is reported as 86%. Also, in series [2], the “Cell viability relative to control” value was 101%. Also, the Activity was 59% in [3], 102% in [4], 84% in [5] and 96% in [6].

As to `O=C(CN1CCCC1)Nc1ccc2[nH]c3ccc(NC(=O)CN4CCCC4)cc3c2c1`, in [1], the “Cell viability (% of control)” value worked out at 85%. For the same compound, the “Cell viability relative to control” value in series [2] came out at 118%. The Activity in series [3] was 27%; in [22], “Dose-Dependent Effect”; in series [8] it was 7.4 µM; in series [4], 103%; in series [5], 71%; in series [6], 148%.
